Activity calls are given as the source filed them. The calls are words filed in the database; no cut-off is given here.

Data set [1] deals with T1, CAAX prenyl protease 1 homolog (Homo sapiens) (UniProt O75844).
T1 sequence (whole entry): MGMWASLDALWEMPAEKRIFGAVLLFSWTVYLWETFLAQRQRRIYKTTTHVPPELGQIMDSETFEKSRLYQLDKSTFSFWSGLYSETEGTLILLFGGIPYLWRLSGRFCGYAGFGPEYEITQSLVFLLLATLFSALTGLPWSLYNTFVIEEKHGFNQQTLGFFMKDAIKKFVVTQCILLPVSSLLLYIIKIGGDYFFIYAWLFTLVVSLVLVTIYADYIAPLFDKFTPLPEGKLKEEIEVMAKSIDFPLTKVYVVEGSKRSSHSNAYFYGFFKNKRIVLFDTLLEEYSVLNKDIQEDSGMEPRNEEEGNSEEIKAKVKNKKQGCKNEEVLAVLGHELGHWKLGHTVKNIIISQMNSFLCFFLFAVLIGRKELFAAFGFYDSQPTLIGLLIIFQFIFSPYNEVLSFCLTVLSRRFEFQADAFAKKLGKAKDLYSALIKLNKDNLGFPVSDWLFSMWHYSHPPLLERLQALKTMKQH
The experiment in a line: Inhibition of ZMPSTE24 in human U2OS cells assessed as increase in intracellular accumulation of prelamin A at 10 uM after 24 hrs by Western blot analysis relative to control. Format: cell-based. The procedure, abridged:
(§1)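 Cells treated 24 h with 10 μM compound, lysates analysed by Western blot with prelamin A-specific antibody; prelamin A band normalised to tubulin and expressed relative to untreated control (set to 1); lopinavir run in parallel as reference.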

For data set [2], the target named is T1, CAAX prenyl protease 1 homolog (Homo sapiens). The experiment in a line: Inhibition of ZMPSTE24 in human HCT116 cells assessed as increase in intracellular accumulation of prenylated prelamin A at 10 uM after 24 hrs by Western blot analysis relative to control. It counts as cell-based. The procedure, abridged: as §1
For data set [3], the system named is HPAF-II. The experiment in a line: Downregulation of MCM6 protein expression in human HPAF2 cells at 10 uM after 48 hrs by Western blot method. It counts as ADME, cell-based. (A western blot detects proteins with antibodies after separation by electrophoresis.)
Data set [4] has as its target T1, CAAX prenyl protease 1 homolog (Homo sapiens). Nature of the data set: Inhibition of ZMPSTE24 in human KP4 cells assessed as increase in intracellular accumulation of prenylated prelamin A at 10 uM after 24 hrs by Western blot analysis relative to control. It counts as cell-based. The procedure, abridged: as §1
In data set [5] the test system is HPAF-II. Nature of the data set: Induction of p21 accumulation in human HPAF2 cells at 10 uM after 48 hrs by Western blot method. It counts as cell-based.
In data set [6] the test system is KP-4. Nature of the data set: Antimigratory activity against human KP4 cells at 10 uM after 10 days by crystal violet staining-based assay. Format: functional, cell-based. The procedure, abridged: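 Transmigration assay in KP-4 cells; test agents at single 10 μM, with lopinavir and 0.15% DMSO (vehicle) in buffer as controls.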
Data set [7] addresses T1, CAAX prenyl protease 1 homolog (Homo sapiens). The experiment in a line: Inhibition of ZMPSTE24 in human HPAF2 cells assessed as increase in intracellular accumulation of prenylated prelamin A at 10 uM after 24 hrs by Western blot analysis relative to control. It counts as cell-based. The procedure, abridged:
as §1

In data set [8] the test system is KP-4. Nature of the data set: Antiproliferative activity against human KP4 cells at 10 uM after 7 days by crystal violet staining-based assay. Format: cell-based. As to conditions: kp-4, 168 h. The procedure, abridged: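 Proliferation assay in KP-4 cells, single concentration 10 μM.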
The target of data set [9] is T1, CAAX prenyl protease 1 homolog (Homo sapiens). Nature of the data set: Inhibition of ZMPSTE24 in human SW1990 cells assessed as increase in intracellular accumulation of prenylated prelamin A at 10 uM after 24 hrs by Western blot analysis relative to control. Format: cell-based. The procedure, abridged: as §1
Data set [10] deals with KP-4. Nature of the data set: Downregulation of MCM6 protein expression in human KP4 cells at 10 uM after 48 hrs by Western blot method. Particulars: kp-4, 48 h. It counts as ADME, cell-based.
The test system of data set [11] is KP-4. Nature of the data set: Induction of p21 accumulation in human KP4 cells at 10 uM after 48 hrs by Western blot method. Format: cell-based. Particulars: kp-4, 48 h.

With `Cc1cccc(C)c1OCC(=O)N[C@@H](Cc1ccccc1)[C@@H](O)C[C@H](Cc1ccccc1)NC(=O)[C@@H](NC(=O)c1ccnc(Cl)c1)C(C)C`, in [1], the fold change (FC) came to 3. For the compound `C[C@H](NC(=O)C(Cc1ccccc1)CP(=O)(O)[C@H](Cc1ccccc1)NC(=O)OCc1ccccc1)C(=O)O` (some centres not stated), the inhibition entry in data set [1] was “inactive”.

In the case of `Cc1cccc(C)c1OCC(=O)N[C@@H](Cc1ccccc1)[C@@H](O)C[C@H](Cc1ccccc1)NC(=O)[C@@H](NC(=O)c1cc(Cl)cc(C(F)(F)F)c1)C(C)C`, in data set [1], the fold change (FC) turned out to be 2.4.

Regarding `Cc1cccc(C)c1OCC(=O)N[C@@H](Cc1ccccc1)[C@@H](O)C[C@H](Cc1ccccc1)NC(=O)[C@@H](NC(=O)c1ccc(Br)cn1)C(C)C`, the fold change (FC) in data set [1] worked out at 2.1.

As to `Cc1cc(OC(F)(F)F)cc(C(=O)N[C@H](C(=O)N[C@@H](Cc2ccccc2)C[C@H](O)[C@H](Cc2ccccc2)NC(=O)COc2c(C)cccc2C)C(C)C)c1`, the fold change (FC) in [1] was 2.7. Consider `Cc1cccc(C)c1OCC(=O)N[C@@H](Cc1ccccc1)[C@@H](O)C[C@H](Cc1ccccc1)NC(=O)[C@@H](NC(=O)C1CCCCN1)C(C)C` (some centres not stated), for which the fold change (FC) in data set [1] was 2. For the compound `COc1cc(Cl)cc(C(=O)N[C@H](C(=O)N[C@@H](Cc2ccccc2)C[C@H](O)[C@H](Cc2ccccc2)NC(=O)COc2c(C)cccc2C)C(C)C)c1`, the fold change (FC) in [1] came out at 2.7.

Take `COC(=O)[C@H](C)NC(=O)C(Cc1ccccc1)CP(=O)(O)[C@H](Cc1ccccc1)NC(=O)OCc1ccccc1` (some centres not stated): the fold change (FC) in data set [2] was found to be 2.2; in [4], 3.6; in data set [7], 2.2; in [9], 7.4. Moreover, the Activity result in data set [3], in [5], in data set [8], in [10] and in data set [11] was “Non-Toxic” each time. Besides, the result in data set [6] was Active. In the case of `Cc1cccc(C)c1OCC(=O)N[C@@H](Cc1ccccc1)[C@@H](O)C[C@H](Cc1ccccc1)NC(=O)[C@@H](NC(=O)c1ccc([N+](=O)[O-])o1)C(C)C`, the fold change (FC) in [1] worked out at 2.5. Turning to `Cc1cccc(C)c1OCC(=O)N[C@@H](Cc1ccccc1)[C@@H](O)C[C@H](Cc1ccccc1)NC(=O)[C@H](C(C)C)N1CCCNC1=O`, the fold change (FC) in data set [2] was 1.4; in data set [4], 2.5; in data set [7], 2; in data set [9], 4.9; in [1], 1.2 to 2.1. Besides, the result in [6] was inactive. Turning to `Cc1cccc(C)c1OCC(=O)N[C@@H](Cc1ccccc1)[C@@H](O)C[C@H](Cc1ccccc1)NC(=O)[C@@H](NC(=O)Cc1cccnc1)C(C)C`, the fold change (FC) in data set [1] is 1.7. Take `Cc1cccc(C)c1OCC(=O)N[C@@H](Cc1ccccc1)[C@@H](O)C[C@H](Cc1ccccc1)NC(=O)[C@@H](NC(=O)C1CCC(=O)N1)C(C)C` (some centres not stated): in data set [1], the fold change (FC) was found to be 3.2. Consider `Cc1cccc(C)c1OCC(=O)N[C@@H](Cc1ccccc1)[C@@H](O)C[C@H](Cc1ccccc1)NC(=O)[C@@H](NC(=O)c1cc(C(F)(F)F)cc(C(F)(F)F)c1)C(C)C`, for which, in [1], the fold change (FC) was 2.1. For `Cc1cccc(C)c1OCC(=O)N[C@@H](Cc1ccccc1)[C@@H](O)C[C@H](Cc1ccccc1)NC(=O)[C@@H](NC(=O)Cc1ccc(Cl)cc1)C(C)C`, the fold change (FC) in data set [1] came to 2.8. With `Cc1cc(C)cc(C(=O)N[C@H](C(=O)N[C@@H](Cc2ccccc2)C[C@H](O)[C@H](Cc2ccccc2)NC(=O)COc2c(C)cccc2C)C(C)C)c1`, the fold change (FC) in data set [1] is 3.4.

`COc1cc(C(=O)N[C@H](C(=O)N[C@@H](Cc2ccccc2)C[C@H](O)[C@H](Cc2ccccc2)NC(=O)COc2c(C)cccc2C)C(C)C)cc(C(F)(F)F)c1`: in data set [1], the fold change (FC) is 1.4.

Take `Cc1cccc(C)c1OCC(=O)N[C@@H](Cc1ccccc1)[C@@H](O)C[C@H](Cc1ccccc1)NC(=O)[C@@H](NC(=O)c1ccc2[nH]nnc2c1)C(C)C`: the fold change (FC) in data set [1] came to 1.5. With `Cc1cccc(C)c1OCC(=O)N[C@@H](Cc1ccccc1)[C@@H](O)C[C@H](Cc1ccccc1)NC(=O)[C@@H](NC(=O)CC1CC1)C(C)C`, the fold change (FC) in [1] came out at 3.

For the origin of these results see ChEMBL document CHEMBL4265988, “Molecular tools that block maturation of the nuclear lamin A and decelerate cancer cell migration” (Bioorg Med Chem, 2018).
